“And” between values parts separate entries of the source, which are not always exact repeats. Identical values can stand only once. Like-named read-outs stand apart in the source and are kept apart here.
Experiments:
[1] = system: Akt; assay: pS473 Akt phosphorylation by pancreatic growth factors; assay type: cell-based; details: rat pancreatic acini; data not shown
[2] = system: Yes; details: cited from earlier work; for activation of Yes by EGF and PDGF: hepatocytes and fibroblasts
[3] = system: cSrc; details: murine fibroblasts; cited from earlier work
[4] = system: Lyn; details: cited from earlier work
[5] = system: Fyn; details: cited from earlier work
[6] = system: SFK; details: cited from earlier work
[7] = system: PKC-δ and Src; details: PC-12 cells and parotid cells; cited from earlier work
[8] = system: adenylate cyclase; details: cited from earlier work; for adenylate cyclase activation: rat pancreatic acini; for activation of PLC cascades or adenylate cyclase: pancreatic acinar cell
[9] = system: Src; details: cited from earlier work
[10] = system: [Ca^2+i] increase stimulated by CCK; details: thapsigargin, calcium-free medium; cited from earlier work
[11] = system: endoplasmic reticulum Ca^2+-ATPase; assay: Effect of Ca2+ depletion on CCK- and TPA-stimulated pY416 Yes phosphorylation; assay type: cell-based, rat; details: for inhibition of TPA-/CCK-stimulated Yes activation (thapsigargin, words): TPA and CCK as stimulants
[12] = system: Lyn; details: pancreatic acini; cited from earlier work
[13] = system: Yes kinase; assay type: cell-based, rat; details: for association of Yes with p125FAK, PYK2, PI3K, PKD, p130Cas, Shc and PKCδ (Co-IP) / association of Yes with Raf, Cbl or ERK1/2 (Co-IP): CCK 100 nM 2.5 min or TPA 1 µM 5 min; for association of Yes with p125FAK, PYK2, PI3K, PKD, p130Cas, Shc and PKCδ (Co-IP): 8 experiments; for association between Yes and PI3K / association of Yes with autophosphorylated forms pY397 p125FAK and pY402 PYK2: CCK or TPA; for direct association of Raf, Cbl or ERK1/2 with Yes, reverse Co-IP: Cbl or ERK1/2 antibodies, detection with Yes antibodies; for association of Yes with Cbl or Erk 1/2 (Co-IP), discussion / association of Yes with focal adhesion kinases, PKCδ, Shc, p130Cas, PI3K, PTEN and PKD (Co-IP): TPA and CCK, physiological and supramaximal concentrations
[14] = system: Yes kinase; assay type: cell-based, rat; details: for Yes pY416 phosphorylation, time course, 1 min: 1 min incubation; for tmax (Yes pY416 phosphorylation) / t1/2 (Yes pY416 phosphorylation): CCK (100 nM) or TPA (1 µM)
Procedure, shortened: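 Collagenase-dispersed rat acini were preincubated 2 h at 37 °C, then incubated with CCK (100 nM) or TPA (1 µM) for times up to 15 min. Yes was immunoprecipitated (4 µg anti-Yes, protein G, overnight 4 °C), then blotted for pY416 and total Yes and read by densitometry. Values are % of zero-time control, mean ± S.E., n=7, with t1/2 from curve fitting.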

[15] = system: CCK2 receptors; assay: CCK2 receptor ligands: pY416 Yes phosphorylation in rat pancreatic acini; assay type: cell-based; details: gastrin 10 nM, 1 min
[16] = system: Hck; details: endothelial cells; cited from earlier work
[17] = system: Yes kinase; assay type: cell-based, rat
Procedure, shortened: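 Rat pancreatic acini were prepared by collagenase digestion, preincubated 2 h at 37 °C in HEPES buffer (pH 7.45), then exposed to graded concentrations of CCK or CCK-JMV at 37 °C. Yes was immunoprecipitated from lysates and immunoblotted for pY416 Src family, with total Yes as loading control, and quantified by densitometry.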

[18] = system: PKC; assay: Effect of PKC inhibition on CCK- and TPA-stimulated pY416 Yes phosphorylation; assay type: cell-based, rat
Procedure, shortened: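 Rat acini were pretreated with the PKC inhibitor GF109203X (5 µM) during preincubation, then incubated with 100 nM CCK (1 min) or 1 µM TPA (2.5 min) at 37 °C. Lysates were immunoprecipitated with anti-Yes and blotted for pY416 Src family and total Yes, quantified by densitometry. Results are expressed as % of control, mean ± S.E., n=4.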

[19] = from CCK-JMV partial stimulation

For “Epidermal growth factor (NSNTGCPPSYDGYCLNGGVCMYVESVDRYVCNCVIGYIGERCQHRDLRWWKLR; UniProt P07522 974-1026, looked up) [EGF]”, the “pS473 Akt phosphorylation” value [1] is listed as “stimulated pS473 Akt phosphorylation”, the “activation of Yes by EGF and PDGF” value [2] is listed as “stimulated activation of Yes” and the cSrc activation [3] is listed as “activate the SFK, cSrc”.

In the case of bombesin, the “Lyn activation in pancreatic acinar cells” value (from here on “Lyn activation”) [4] is listed as “activated”.

In the case of insulin: pancreatic growth factor, the “pS473 Akt phosphorylation” value [1] is given as “stimulated pS473 Akt phosphorylation”, the “Fyn activation by insulin” value ([5]; ovarian cells) is given as “stimulates Fyn activation” and the “SFK activation by insulin” value ([6]; skeletal muscle cells) is given as “stimulates SFK activation”.

In the case of `C[N+](C)(C)CCOC(N)=O` [carbachol], the “association of PKC-δ and Src” value [7] is listed as “neither TPA nor carbachol stimulated the association of PKC-δ and Src” and the “Lyn activation” value [4] is listed as “activated”.

For vasoactive intestinal peptide [VIP], the adenylate cyclase activation [8] is given as “activates adenylate cyclase”.

For insulin-like growth factor 1 [IGF-1], the “pS473 Akt phosphorylation” value [1] is given as “stimulated pS473 Akt phosphorylation” and the “Src activation by IGF” value ([9]; differentiating preadipocytes) is given as “stimulates Src activation”.

For basic fibroblast growth factor [bFGF], the “pS473 Akt phosphorylation” value [1] is listed as “stimulated pS473 Akt phosphorylation”, the “SFK activation in pancreatic acinar cells” value ([6]; bFGF, pancreatic acinar cells) is listed as “not activate SFK” and the cSrc activation [3] is listed as “activate the SFK, cSrc”.

For `C/C=C(/C)C(=O)O[C@H]1C(C)=C2[C@H]([C@@H]1OC(=O)CCCCCCC)[C@@](C)(OC(C)=O)C[C@H](OC(=O)CCC)[C@@]1(O)[C@H]2OC(=O)[C@@]1(C)O` [Thapsigargin], the “inhibition of CCK-stimulated [Ca2+]i increase” value [10] is listed as “completely inhibit”, the “inhibition of TPA-/CCK-stimulated Yes activation (thapsigargin, words)” value [11] is listed as “inhibit TPA−/CCK-stimulated Yes” and the “inhibition of TPA-/CCK-stimulated Yes activation (thapsigargin, words)” value ([11]; listed as thapsigargin) is listed as “did not completely inhibit CCK-stimulated Yes activation”. The “reduction of CCK-stimulated Yes activation by thapsigargin (Ca2+ depletion)” value ([11]; thapsigargin, calcium-depleting conditions, + CCK) was 71%.

For `CCCCCCCCCCCCCC(=O)O[C@@H]1[C@@H](C)[C@@]2(O)[C@@H](C=C(CO)C[C@]3(O)C(=O)C(C)=C[C@@H]23)[C@@H]2C(C)(C)[C@]12OC(C)=O` [TPA, 12-O-tetradecanoylphorbol-13-acetate], the “association of Lyn with PKC-δ, Shc, p125FAK and Pyk-2” value [12] is listed as “stimulated its association with PKC-δ, Shc, p125FAK and Pyk-2”, the “association of PKC-δ and Src” value [7] is listed as “neither TPA nor carbachol stimulated the association of PKC-δ and Src” and the “association of Yes with p125FAK, PYK2, PI3K, PKD, p130Cas, Shc and PKCδ (Co-IP)” value [13] is listed as “produced an increase in the association of Yes”. For the same compound, the “association of Yes with Raf, Cbl or ERK1/2 (Co-IP)” value ([13]; data not shown) was “not with Raf, Cbl or ERK1/2”, the “association between Yes and PI3K” value [13] was “stimulated an association between Yes and PI3K” and the “association of Yes with autophosphorylated forms pY397 p125FAK and pY402 PYK2” value [13] was “stimulates an association of Yes with each of their specific autophosphorylated forms”. The “direct association of Raf, Cbl or ERK1/2 with Yes, reverse Co-IP” value [13] was “did not obtained any stimulated direct association with Yes”, the “association of Yes with Cbl or Erk 1/2 (Co-IP), discussion” value [13] was “not with Cbl or Erk 1/2” and the “association of Yes with focal adhesion kinases, PKCδ, Shc, p130Cas, PI3K, PTEN and PKD (Co-IP)” value [13] was “stimulate the association of Yes”. The “Yes pY416 phosphorylation, time course, 1 min” value ([14]; means±S.E., 7 experiments) was 153±25 % of control, the “tmax (Yes pY416 phosphorylation)” value ([14]; 7 experiments) was 2.49±0.29 min and the “t1/2 (Yes pY416 phosphorylation)” value ([14]; means±S.E., 7 experiments) was 1.25±0.24 min. The “Yes pY416 phosphorylation, time course, 2.5 min” value ([14]; TPA, 2.5 min, means±S.E., 7 experiments, p<0.05) was 266±47 % of control and the “duration of increased Yes pY416 phosphorylation” value ([14]; sustained increase) was 15 min.

With Gastrin the “pY416 Yes phosphorylation by gastrin” value [15] was “did not produce any increase in pY416 Yes phosphorylation”.

For “Endothelin-1: interacts with ET-1 and ET-3 receptors in the pancreatic acinar cell”, the “activation of PLC cascades or adenylate cyclase” value [8] is given as “does not activate PLC cascades nor activate adenylate cyclase”, the “activation of PLC cascades or adenylate cyclase” value ([8]; listed as endothelin) is given as “does not stimulate phospholipase C or adenylate cyclase” and the “Yes activity with endothelin” value ([2]; endothelial cells) is given as “unaltered”. The “Src inhibition by endothelin” value ([9]; endothelial cells) was “inhibited”, the “Hck inhibition by endothelin” value [16] was “inhibited” and the “Fyn activation by endothelin” value ([5]; endothelial cells) was “activated the SFK Fyn”. The “SFK activation by endothelin” value ([6]; different cells) was “activates SFKs in different cells” and the “Lyn activation” value [4] was “weakly stimulated”.

In the case of “COOH-terminal octapeptide of cholecystokinin [CCK]”, the “activation of Yes through CCK2 receptors” value ([2]; rat pancreatic acinar cell line AR42J) is given as “activate Yes through CCK2 receptors”, the “association of Lyn with PKC-δ, Shc, p125FAK and Pyk-2” value [12] is given as “stimulated its association with PKC-δ, Shc, p125FAK and Pyk-2” and the “Lyn activation” value [4] is given as “activated”. The “association of Yes with p125FAK (Co-IP), low CCK” value ([13]; CCK 100 pM and 0.1 nM, 2.5 min) was “not with ^p125FAK”, the “association of Yes with Raf, Cbl or ERK1/2 (Co-IP), low CCK” value ([13]; CCK 100 pM and 0.1 nM, data not shown) was “with Raf, Cbl or ERK1/2 (data not shown)” and the “association of Yes with p125FAK, PYK2, PI3K, PKD, p130Cas, Shc and PKCδ (Co-IP)” value [13] was “produced an increase in the association of Yes”. For the same compound, the “association of Yes with Raf, Cbl or ERK1/2 (Co-IP)” value ([13]; data not shown) was “not with Raf, Cbl or ERK1/2”, the “association between Yes and PI3K” value [13] was “stimulated an association between Yes and PI3K” and the “association of Yes with autophosphorylated forms pY397 p125FAK and pY402 PYK2” value [13] was “stimulates an association of Yes with each of their specific autophosphorylated forms”. For the same compound, the “direct association of Raf, Cbl or ERK1/2 with Yes, reverse Co-IP” value [13] was “did not obtained any stimulated direct association with Yes”, the “association of Yes with Cbl or Erk 1/2 (Co-IP), discussion” value [13] was “not with Cbl or Erk 1/2” and the “association of Yes with focal adhesion kinases, PKCδ, Shc, p130Cas, PI3K, PTEN and PKD (Co-IP)” value [13] was “stimulate the association of Yes”. For the same compound, the “maximal stimulation of Y416 phosphorylation of Yes” value ([17]; CCK 100 nM, means±S.E., 5 experiments) was 280±16 % of control, the “lowest concentration with detectable increase in Y416 phosphorylation of Yes” value ([17]; CCK dose-response) was 10 pM and the “share of CCK stimulation of Yes mediated by high affinity CCK1 receptor state” value [17, 19] was 64%. The “share of CCK stimulation of Yes mediated by low affinity CCK1 receptor state” value [17, 19] was 36%, the “Yes pY416 phosphorylation, time course, 1 min” value ([14]; means±S.E., 7 experiments) was 310±43 % of control and the “tmax (Yes pY416 phosphorylation)” value ([14]; 7 experiments) was 1 min and 0.98±0.14 min. For the same compound, the “t1/2 (Yes pY416 phosphorylation)” value ([14]; means±S.E., 7 experiments) was 0.309±0.042 min and 0.31±0.04 min and the “Yes pY416 phosphorylation, time course, 30 s” value ([14]; CCK, 30-second incubation, means±S.E., 7 experiments, p<0.05) was 278±27 % of control.

With `CN(C)CCCn1cc(C2=C(c3c[nH]c4ccccc34)C(=O)NC2=O)c2ccccc21` [GF109203X] the “decrease in CCK-stimulated activation of Yes by PKC inhibitor” value ([18]; GF109203X + CCK) was 80% and the “inhibition of TPA-/CCK-stimulated Yes activation (PKC inhibitor, words)” value ([18]; TPA and CCK as stimulants) was “inhibit TPA−/CCK-stimulated Yes”.

In the case of “Secretin: activates adenylate cyclase in rat pancreatic acini”, the adenylate cyclase activation [8] is listed as “activates adenylate cyclase”, the “SFK activation by secretin” value ([6]; other studies) is listed as “activated the SFKs” and the “Lyn activation” value [4] is listed as “weakly stimulated”.

In the case of platelet-derived growth factor [PDGF], the “pS473 Akt phosphorylation” value [1] is given as “stimulated pS473 Akt phosphorylation”, the “activation of Yes by EGF and PDGF” value [2] is given as “stimulated activation of Yes” and the cSrc activation [3] is given as “activate the SFK, cSrc”.

Source: paper PMC3404614 (Biochimica et Biophysica Acta, 2012)
